Experimental data: PubChem BioAssay
Active and inactive are the calls of the source.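 The calls were made as follows, unless noted: active = fluorescence slope after compound addition differing from the mean of all screened samples at 99.7% confidence, in either direction; inactive = the rest.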

How the values were obtained:
[1] = inhibitors of TNFa-induced NFkB p65 translocation, primary screen, imaging, HUVEC, MLSMR starter and 10KST1 sets (AID 438;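 active = inhibition above 20% together with a positive visual image hit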;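 also: compound added about 3h40 before a 20 min TNFalpha stimulation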;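 as to inhibition: signal is the nuclear over cytoplasmic p65 intensity ratio per well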); conditions: HUVEC TNFa-induced p65 nuclear translocation; cell count: measured here: nuclei count (cytotoxicity indicator), at 2.08 µM; inhibition: at 2 µM, stronger effect = higher value, 0% TNFa-plus-vehicle, 100% no-TNFa wells
[2] = inhibitors of mutant huntingtin aggregation, primary screen, imaging, exon1htt(103Q)mCFP cells, high-content imaging (AID 483;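 active = visual image review flags a hit and inhibition of aggregation exceeds 20%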;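 also: compound exposure lasted 3 days before fixation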;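 as to nuclei count: percent of the per-plate median nuclei count of sample wells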); conditions: exon1htt(103Q)mCFP cell line, aggregate imaging, at 2 µM; inhibition of aggregation: stronger effect = higher value; nuclei count: measured here: cell count, toxicity
[3] = inhibitors of E-selectin induction by TNFa, primary screen, imaging, HUVEC, immunofluorescence, MLSMR starter and 10KST1 sets (AID 487;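 active = visually confirmed hit in the image check and inhibition above 20%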;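 as to inhibition: signal is fraction of cell area covered by stained E-selectin grains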;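 as to nuclei count: 100% = median nuclei count of all wells on the same plate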); conditions: HUVEC TNFalpha-induced E-selectin immunofluorescence imaging, at 2 µM; inhibition: stronger effect = higher value; nuclei count: measured here: cell number, toxicity
[4] = biological target: Voltage-gated potassium channel subunit beta-2 (Rattus norvegicus) (UniProt P62483); assay: KvBeta enzyme negative modulators, primary screen, biochemical, NADPH fluorescence (AID 622;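 active = fluorescence slope higher than the sample average by over 3 SD, cut at about -0.22 in these data, passing the limit was not always enough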;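 also: slope of raw intensity against log time taken from 70 to 1610 s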); conditions: recombinant KvBeta, 4-cyanobenzaldehyde reduction, at 10 µM, stronger effect = higher value
[5] = biological target: Voltage-gated potassium channel subunit beta-2 (Rattus norvegicus) (UniProt P62483); assay: KvBeta positive modulators, primary screen, biochemical, NADPH fluorescence (AID 623;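 active = NADPH fluorescence slope more negative than the mean of all samples by about 3 SD, 99.7% confidence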;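 also: fluorescence intensity change per second fitted from 20 to 320 s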); conditions: Recombinant KvBeta, NADPH fluorescence decrease slope, 10 min; at 10 µM; stronger effect = lower value
[6] = biological target: Alpha-2C adrenergic receptor (Homo sapiens) (UniProt P18825); assay: modulators of alpha2C/GIRK thallium flux, primary screen, cell-based, HEK293 alpha2C/GIRK1/2 (AID 624); conditions: thallium flux BTC fluorescence, at 10 µM, actives lie on both sides;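 also: slope of fluorescence ratio to pre-addition baseline per second over 15 to 24 s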
[7] = inhibitors of larval lipid processing in zebrafish, primary screen, whole organism, PED6 fluorescence, gall bladder and intestine (AID 686;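 active = a full or partial loss of lipid-probe fluorescence in the fish gall bladder, intestine or both, judged by eye; inactive = no fluorescence loss, or compound toxic to the fish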;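 also: larvae 5 to 7 days old with five fish per well; signal comes from phospholipase A2 cleavage of quenched PED6 carried via bile; overnight exposure to compound and PED6 before scoring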); conditions: Zebrafish larvae PED6 lipid processing, fluorescence scoring; screened at 20 µM (by protocol)
Method in brief: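 Doses: 20 µM single dose. Test system: live zebrafish larvae aged 5-7 days, whole organism. Quantity: five larvae per well. Measured by: By-eye fluorescence microscopy. Reagent: ingested quenched lipid PED6 at 100 nM. Read-out: visual per-well fluorescence inhibition score. Times: overnight exposure of larvae to compound plus PED6.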

[8] = inhibitors of Sendai virus-induced IRF3 signaling, primary screen, TLR/RLR signaling modifier project, cell-based, Sendai virus stimulus, luciferase, 10K MLSCN set (AID 602276;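 active = inhibition at or above 50% at 10 µM; inactive = inhibition below 50%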;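 also: firefly luciferase from ISG56 promoter only with Renilla not read in this screen; 0% = Sendai virus plus DMSO and 100% = medium plus DMSO without virus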); conditions: HEK293 RL24 IRF3 luciferase reporter, at 10 µM, stronger effect = higher value
[9] = inhibitors of poly I:C-induced TLR3 signaling, primary screen, cell-based, poly I:C stimulus, luciferase, 10K MLSCN set (AID 602277;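 active = inhibition of the reporter signal at or above 50%; inactive = inhibition below 50%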); conditions: HEK293-TLR3 RL24 IRF3 luciferase reporter, at 10 µM, stronger effect = higher value

Voltage-gated potassium channel subunit beta-2 (Rattus norvegicus), sequence (P62483 whole entry, looked up): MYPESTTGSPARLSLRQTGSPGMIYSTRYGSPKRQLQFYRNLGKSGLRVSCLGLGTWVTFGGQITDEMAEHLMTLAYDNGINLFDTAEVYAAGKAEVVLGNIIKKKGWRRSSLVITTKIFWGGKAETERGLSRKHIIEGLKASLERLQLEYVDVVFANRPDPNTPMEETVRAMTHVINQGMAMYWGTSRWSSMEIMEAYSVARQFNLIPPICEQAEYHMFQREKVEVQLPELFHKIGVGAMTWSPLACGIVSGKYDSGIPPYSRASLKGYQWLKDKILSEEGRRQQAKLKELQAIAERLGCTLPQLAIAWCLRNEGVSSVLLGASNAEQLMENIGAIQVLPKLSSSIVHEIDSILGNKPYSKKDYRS
Alpha-2C adrenergic receptor (Homo sapiens), sequence (P18825 whole entry, looked up): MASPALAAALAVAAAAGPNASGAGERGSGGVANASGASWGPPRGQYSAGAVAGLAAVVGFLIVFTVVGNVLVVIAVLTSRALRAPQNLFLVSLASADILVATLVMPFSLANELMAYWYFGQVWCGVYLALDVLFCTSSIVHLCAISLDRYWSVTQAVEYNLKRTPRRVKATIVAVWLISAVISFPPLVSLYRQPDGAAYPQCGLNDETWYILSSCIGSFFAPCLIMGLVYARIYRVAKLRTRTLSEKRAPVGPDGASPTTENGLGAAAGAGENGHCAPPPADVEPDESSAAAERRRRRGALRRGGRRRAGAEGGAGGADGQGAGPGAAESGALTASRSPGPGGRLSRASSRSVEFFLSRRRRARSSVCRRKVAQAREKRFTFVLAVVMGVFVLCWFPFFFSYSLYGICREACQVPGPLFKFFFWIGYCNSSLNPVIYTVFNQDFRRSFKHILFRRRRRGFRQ

Compound	cell count [1]	inhibition [1]	inhibition of aggregation [2]	nuclei count [2]	inhibition [3]	nuclei count [3]	fluorescence slope [4]	NADPH fluorescence slope [5]	slope [6]	outcome [7]	inhibition [8]	inhibition [9]
C#CCSc1nc(-c2cccs2)ccc1C#N	340	-1% (inactive)	-15% (inactive)	92.8%	-85.2% (inactive)	112%	-0.5 (inactive)	5.7e-06 (inactive)	0.00646 (inactive)	inactive	-10.7% (inactive)	5.18% (inactive)
CCC(CCC(=O)Nc1cccc(C(=O)O)c1)C(=O)O (configuration not stated)	506	8.8% (inactive)	10.2% (inactive)	86.5%	49.6% (inactive)	74.2%	-0.448 (inactive)	-2.4e-05 (inactive)	0.00563 (inactive)	inactive	4.27% (inactive)	-4.76% (inactive)
Cc1ccc(C)c(-n2nnnc2SCC(=O)NCCC2=CCCCC2)c1	409	-6.6% (inactive)	28.8% (inactive)	99.5%	-16.3% (inactive)	106%	-0.468 (inactive)	-5.4e-05 (inactive)	0.00361 (inactive)	inactive	17.6% (inactive)	14.8% (inactive)
Cc1ccc(S(=O)(=O)NCC(c2cccnc2)N(C)C)cc1 (configuration not stated)	453	-1.9% (inactive)	2.5% (inactive)	106%	-33.6% (inactive)	127%	-0.464 (inactive)	-9.5e-06 (inactive)	0.00528 (inactive)	inactive	7.09% (inactive)	15.6% (inactive)
COC(=O)CSc1nnc(-c2ccc(OC)cc2OC)o1	609	6.3% (inactive)	6.1% (inactive)	109%	44.6% (inactive)	90.8%	-0.397 (inactive)	-5.2e-05 (inactive)	0.00519 (inactive)	inactive	13.1% (inactive)	10.4% (inactive)
COc1cc(S(=O)(=O)NC2CCCCC2C)ccc1Cl (configuration not stated)	691	4.8% (inactive)	-2% (inactive)	114%	-69.9% (inactive)	106%	-0.411 (inactive)	2.4e-05 (inactive)	0.00366 (inactive)	inactive	-3.61% (inactive)	-3.48% (inactive)
Cc1ccc(S(=O)(=O)NCC(=O)OCC(=O)Nc2ncc(Cl)cc2Cl)cc1	412	-0.4% (inactive)	-19.2% (inactive)	115%	-42.3% (inactive)	114%	-0.465 (inactive)	-4.6e-05 (inactive)	0.00472 (inactive)	inactive	17.2% (inactive)	25.7% (inactive)
Cc1cc(-c2ccccc2)nc(SCc2ccc(C(=O)O)o2)n1	398	-1.3% (inactive)	0.6% (inactive)	86.2%	-106% (inactive)	105%	-0.373 (inactive)	-6.9e-05 (inactive)	0.00508 (inactive)	inactive	7.19% (inactive)	8.59% (inactive)
Cc1ccc2[nH]c3c(=O)n(CCCN4CCN(C)CC4)cnc3c2c1	478	1% (inactive)	-13.7% (inactive)	105%	-36.8% (inactive)	115%	-0.38 (inactive)	-2.9e-05 (inactive)	0.0053 (inactive)	inactive	1.24% (inactive)	22.2% (inactive)
COc1ccccc1NC(=O)NC(N)=O	580	0.5% (inactive)	-22.8% (inactive)	104%	-36.1% (inactive)	115%	-0.386 (inactive)	4.8e-06 (inactive)	0.00503 (inactive)	inactive	2.43% (inactive)	1.16% (inactive)
CC1(C)CC(=O)C2=C(C1)Nc1ccccc1N=C2	759	-6.9% (inactive)	11.9% (inactive)	104%	40.8% (inactive)	94.5%	-0.483 (inactive)	-5.6e-05 (inactive)	0.00436 (inactive)	inactive	-4.26% (inactive)	-38.2% (inactive)
COc1cccc(N2CCN(CC(=O)c3c[nH]c4ccc(OC)cc34)CC2C)c1 (configuration not stated)	508	-6.7% (inactive)	6% (inactive)	85.4%	-36.3% (inactive)	103%	-0.368 (inactive)	-3.9e-05 (inactive)	0.00529 (inactive)	inactive	12.4% (inactive)	16% (inactive)
C(=N\n1cnnc1)/c1cccc(OCCOc2ccccc2)c1	237	7.1% (inactive)	0% (inactive)	96%	-33.2% (inactive)	108%	-0.351 (inactive)	-3.7e-05 (inactive)	0.00586 (inactive)	inactive	-29.6% (inactive)	-51.4% (inactive)
COCCNC(=O)C(c1ccc(C)o1)N(C(=O)c1snc(C(N)=O)c1N)c1ccc(C)cc1 (configuration not stated)	498	-3.6% (inactive)	19.7% (inactive)	94%	73.6% (inactive)	65.5%	-0.378 (inactive)	-5.3e-05 (inactive)	0.00521 (inactive)	inactive	12.5% (inactive)	7.41% (inactive)
N#CC1=C(N)N2C(=C(C#N)C13CCCCC3)SC1CCCCC12O (configuration not stated)	322	11.4% (inactive)	3.6% (inactive)	91.5%	-4.6% (inactive)	116%	-0.405 (inactive)	1.2e-05 (inactive)	0.00499 (inactive)	inactive	19% (inactive)	24.3% (inactive)
O=C(Nc1ccc2[nH]c3c(c2c1)CCCC3)c1ccco1	446	-20.5% (inactive)	31% (inactive)	85.7%	78.9% (active)	103%	-0.288 (inactive)	-4.7e-05 (inactive)	0.00582 (inactive)	inactive	-30.4% (inactive)	-98.2% (inactive)
Cc1occc1-c1nnc(SCC(=O)N2CCOCC2)n1Cc1ccco1	382	3% (inactive)	-5.6% (inactive)	82.5%	-41% (inactive)	107%	-0.371 (inactive)	-5e-05 (inactive)	0.00496 (inactive)	inactive	8.29% (inactive)	12.6% (inactive)
COc1ccc(-c2noc(CSc3nc4ccccc4c(=O)n3-c3ccccc3)n2)cc1OC	498	-1.8% (inactive)	12.7% (inactive)	96.7%	-114% (inactive)	128%	-0.412 (inactive)	-4.5e-05 (inactive)	0.0108 (active)	inactive	23.5% (inactive)	26.1% (inactive)
c1ccc(-c2cc(CSc3nc4ccccc4[nH]3)on2)cc1	416	5.3% (inactive)	-43% (inactive)	99.4%	-68.7% (inactive)	116%	-0.376 (inactive)	-8.1e-05 (inactive)	0.00533 (inactive)	inactive	-0.361% (inactive)	-25% (inactive)
Cn1c(=O)[nH]c(=O)c2c1nc(N1CCOCC1)n2CC(O)COc1ccc2ccccc2c1 (configuration not stated)	438	-4.5% (inactive)	10.8% (inactive)	107%	-54.4% (inactive)	120%	-0.44 (inactive)	-3.2e-05 (inactive)	0.00556 (inactive)	inactive	15.8% (inactive)	19.3% (inactive)
Cc1ccc(F)cc1NC(=O)C1CCCN(c2ncccn2)C1 (configuration not stated)	692	-7.8% (inactive)	-34.5% (inactive)	117%	-56.9% (inactive)	118%	-0.357 (inactive)	-1.9e-05 (inactive)	0.00523 (inactive)	inactive	7.51% (inactive)	9.04% (inactive)
